Results published in ChEMBL document CHEMBL3120102, “Structure-based design, synthesis and biological evaluation of novel anthra[1,2-d]imidazole-6,11-dione homologues as potential antitumor agents” (2013).

What was measured:
Assay type in all cases: functional
MDA-MB-468 = assay: Cytotoxicity against human MDA-MB-468 cells assessed as growth inhibition after 48 hrs by SRB assay; conditions: for GI50 / LC50 / TGI: MDA-MB-468, 48 h
How it was run: (§1)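 NCI 60-cell-line screen, five-dose stage: each cell line exposed for 48 h to five concentrations spanning five log steps; cellular protein measured by sulforhodamine B colorimetry. A time-zero cell control and plates without drug are used to derive GI50, TGI and LC50 from log-concentration dose-response curves.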

SNB-75 = assay: Cytotoxicity against human SNB75 cells assessed as growth inhibition after 48 hrs by SRB assay; conditions: for GI50 / LC50 / TGI: SNB-75, 48 h
How it was run: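 NCI 60-cell-line screen, two stages. Five-dose testing at […]. Cellular protein measured by sulforhodamine B colorimetry after 48 h drug exposure. A time-zero control and drug-free plates are used to derive GI50, TGI and LC50 from dose-response curves plotted as log10 concentration per cell line.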

[1] = Cytotoxicity against human Hs578T cells assessed as cell growth at 10 uM after 48 hrs by SRB assay; conditions: Hs-578T, read-out: Activity
PC-3 = assay: Cytotoxicity against human PC3 cells assessed as growth inhibition after 48 hrs by SRB assay; conditions: for GI50 / LC50 / TGI: PC-3, 48 h; how it was run: as §1
SF-295 = assay: Cytotoxicity against human SF295 cells assessed as growth inhibition after 48 hrs by SRB assay; conditions: for GI50 / LC50 / TGI: SF-295, 48 h; how it was run: as §1
HOP-92 = assay: Cytotoxicity against human HOP92 cells assessed as growth inhibition after 48 hrs by SRB assay; conditions: for GI50 / TGI / CC50: HOP-92, 48 h; for CC50: read-out: LC50 (the source's name)
How it was run: (§2)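 NCI 60-cell-line five-dose screen at […]. Drug exposure was 48 h, followed by sulforhodamine B protein staining. GI50, TGI and LC50 were calculated against a time-zero control and untreated plates, with dose–response curves plotted from log10 concentration.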

OVCAR-8 = assay: Cytotoxicity against human OVCAR8 cells assessed as growth inhibition after 48 hrs by SRB assay; conditions: for GI50 / LC50 / TGI: OVCAR-8, 48 h; how it was run: as §1
HCT-15 = assay: Cytotoxicity against human HCT15 cells assessed as growth inhibition after 48 hrs by SRB assay; conditions: for GI50 / LC50 (concentration killing 50% of cells) / TGI: HCT-15, 48 h; how it was run: as §2
NCI-H522 = assay: Cytotoxicity against human NCI-H522 cells assessed as growth inhibition after 48 hrs by SRB assay; conditions: for GI50 / TGI / CC50: NCI-H522, 48 h; for CC50: read-out: LC50 (the source's name); how it was run: as §1
HCC 2998 = assay: Cytotoxicity against human HCC2998 cells assessed as growth inhibition after 48 hrs by SRB assay; conditions: for GI50 / TGI / CC50: HCC 2998, 48 h; for CC50: read-out: LC50 (the source's name); how it was run: as §2
786-0 = assay: Cytotoxicity against human 786-0 cells assessed as growth inhibition after 48 hrs by SRB assay; conditions: for GI50 / LC50 (concentration causing 50% net cell kill) / TGI: 786-0, 48 h; how it was run: as §2
CAKI-1 = assay: Cytotoxicity against human CAKI-1 cells assessed as growth inhibition after 48 hrs by SRB assay; how it was run: as §2

CCSc1nc2ccc3c(c2[nH]1)C(=O)c1ccccc1C3=O
growth inhibition (GI) (MDA-MB-468): Dose-dependent effect | GI50 (MDA-MB-468): 2010 nM | LC50 (MDA-MB-468): > 100 µM | TGI (MDA-MB-468): 59.6 µM | growth inhibition (GI) (SNB-75): Dose-dependent effect | GI50 (SNB-75): 10.1 µM | LC50 (SNB-75): > 100 µM | TGI (SNB-75): 84.9 µM | growth at 10 µM [1]: 85.4% | growth inhibition (GI) (PC-3): Dose-dependent effect | GI50 (PC-3): 65 µM | LC50 (PC-3): > 100 µM | TGI (PC-3): > 100 µM | growth inhibition (GI) (SF-295): Dose-dependent effect | GI50 (SF-295): 4.17 µM | LC50 (SF-295): > 100 µM | TGI (SF-295): 47.4 µM | growth inhibition (GI) (HOP-92): Dose-dependent effect | GI50 (HOP-92): 90.6 µM | TGI (HOP-92): > 100 µM | CC50 (HOP-92): > 100 µM | growth inhibition (GI) (OVCAR-8): Dose-dependent effect | GI50 (OVCAR-8): 15.1 µM | LC50 (OVCAR-8): > 100 µM | TGI (OVCAR-8): > 100 µM | growth inhibition (GI) (HCT-15): Dose-dependent effect | GI50 (HCT-15): 3520 nM | LC50 (concentration killing 50% of cells) (HCT-15): > 100 µM | TGI (HCT-15): > 100 µM | growth inhibition (GI) (NCI-H522): Dose-dependent effect | GI50 (NCI-H522): 4.07 µM | TGI (NCI-H522): > 100 µM | CC50 (NCI-H522): > 100 µM | growth inhibition (GI) (HCC 2998): Dose-dependent effect | GI50 (HCC 2998): 12.6 µM | TGI (HCC 2998): > 100 µM | CC50 (HCC 2998): > 100 µM | growth inhibition (GI) (786-0): Dose-dependent effect | GI50 (786-0): 46.7 µM | LC50 (concentration causing 50% net cell kill) (786-0): > 100 µM | TGI (786-0): > 100 µM

O=C1c2ccccc2C(=O)c2c1ccc1[nH]c(=S)[nH]c21
growth at 10 µM [1]: 104%

CN(C)CCCSc1nc2ccc3c(c2[nH]1)C(=O)c1ccccc1C3=O
growth inhibition (GI) (MDA-MB-468): Dose-dependent effect | GI50 (MDA-MB-468): < 10 nM | TGI (MDA-MB-468): 0.439 µM | growth inhibition (GI) (SNB-75): Dose-dependent effect | GI50 (SNB-75): < 0.01 µM | TGI (SNB-75): < 0.01 µM | growth at 10 µM [1]: 69.3% | growth inhibition (GI) (SF-295): Dose-dependent effect | GI50 (SF-295): 14.8 µM | TGI (SF-295): 28.4 µM | growth inhibition (GI) (OVCAR-8): Dose-dependent effect | GI50 (OVCAR-8): 6.12 µM | TGI (OVCAR-8): 21.5 µM | growth inhibition (GI) (CAKI-1): Dose-dependent effect | GI50 (CAKI-1; CAKI-1, 48 h): 822 nM | TGI (CAKI-1; CAKI-1, 48 h): 11 µM | growth inhibition (GI) (HCT-15): Dose-dependent effect | GI50 (HCT-15): 680 nM | TGI (HCT-15): 15 µM | growth inhibition (GI) (NCI-H522): Dose-dependent effect | GI50 (NCI-H522): 12.2 µM | TGI (NCI-H522): 24.9 µM | CC50 (NCI-H522): 50.5 µM | growth inhibition (GI) (HCC 2998): Dose-dependent effect | GI50 (HCC 2998): 4.14 µM | TGI (HCC 2998): 17.7 µM | CC50 (HCC 2998): 43.4 µM | growth inhibition (GI) (786-0): Dose-dependent effect | GI50 (786-0): 9.73 µM | TGI (786-0): 23.8 µM

O=C1c2ccccc2C(=O)c2c1ccc1nc(SCCN3CCCC3)[nH]c21
growth inhibition (GI) (MDA-MB-468): Dose-dependent effect | GI50 (MDA-MB-468): 1330 nM | LC50 (MDA-MB-468): 7.05 µM | TGI (MDA-MB-468): 3.06 µM | growth inhibition (GI) (SNB-75): Dose-dependent effect | GI50 (SNB-75): 12.3 µM | LC50 (SNB-75): 51.5 µM | TGI (SNB-75): 25.2 µM | growth inhibition (GI) (PC-3): Dose-dependent effect | GI50 (PC-3): 2.57 µM | LC50 (PC-3): 43.4 µM | TGI (PC-3): 11 µM | growth inhibition (GI) (SF-295): Dose-dependent effect | GI50 (SF-295): 14.2 µM | LC50 (SF-295): 60.9 µM | TGI (SF-295): 29.4 µM | growth inhibition (GI) (OVCAR-8): Dose-dependent effect | GI50 (OVCAR-8): 6.38 µM | LC50 (OVCAR-8): > 100 µM | TGI (OVCAR-8): 30.4 µM | growth inhibition (GI) (HCT-15): Dose-dependent effect | GI50 (HCT-15): 1620 nM | LC50 (concentration killing 50% of cells) (HCT-15): 34.7 µM | TGI (HCT-15): 10.3 µM | growth inhibition (GI) (NCI-H522): Dose-dependent effect | TGI (NCI-H522): 32.5 µM | growth inhibition (GI) (HCC 2998): Dose-dependent effect | GI50 (HCC 2998): 4.91 µM | TGI (HCC 2998): 18.5 µM | CC50 (HCC 2998): 46 µM | growth inhibition (GI) (786-0): Dose-dependent effect | GI50 (786-0): 11.7 µM | LC50 (concentration causing 50% net cell kill) (786-0): 54.7 µM | TGI (786-0): 25.3 µM

CCCSc1nc2ccc3c(c2[nH]1)C(=O)c1ccccc1C3=O
growth inhibition (GI) (MDA-MB-468): Dose-dependent effect | GI50 (MDA-MB-468): 6380 nM | LC50 (MDA-MB-468): > 100 µM | TGI (MDA-MB-468): > 100 µM | growth inhibition (GI) (SNB-75): Dose-dependent effect | GI50 (SNB-75): 2.64 µM | LC50 (SNB-75): 98.1 µM | TGI (SNB-75): 6.43 µM | growth at 10 µM [1]: 33.3% | growth inhibition (GI) (PC-3): Dose-dependent effect | GI50 (PC-3): 11.3 µM | LC50 (PC-3): > 100 µM | TGI (PC-3): > 100 µM | growth inhibition (GI) (SF-295): Dose-dependent effect | GI50 (SF-295): 3.19 µM | LC50 (SF-295): > 100 µM | TGI (SF-295): 60.2 µM | growth inhibition (GI) (HOP-92): Dose-dependent effect | GI50 (HOP-92): 15 µM | TGI (HOP-92): > 100 µM | CC50 (HOP-92): > 100 µM | growth inhibition (GI) (OVCAR-8): Dose-dependent effect | GI50 (OVCAR-8): 3.48 µM | LC50 (OVCAR-8): > 100 µM | TGI (OVCAR-8): > 100 µM | growth inhibition (GI) (CAKI-1): Dose-dependent effect | GI50 (CAKI-1; CAKI-1, 48 h): 3070 nM | LC50 (CAKI-1; CAKI-1, 48 h): > 100 µM | TGI (CAKI-1; CAKI-1, 48 h): > 100 µM | growth inhibition (GI) (HCT-15): Dose-dependent effect | GI50 (HCT-15): > 100000 nM | LC50 (concentration killing 50% of cells) (HCT-15): > 100 µM | TGI (HCT-15): > 100 µM | growth inhibition (GI) (NCI-H522): Dose-dependent effect | GI50 (NCI-H522): 11.6 µM | TGI (NCI-H522): > 100 µM | CC50 (NCI-H522): > 100 µM | growth inhibition (GI) (786-0): Dose-dependent effect | GI50 (786-0): 2.13 µM | LC50 (concentration causing 50% net cell kill) (786-0): 9.04 µM | TGI (786-0): 4.39 µM
